In ChEMBL document CHEMBL3813690, “Synthesis and Th1-immunostimulatory activity of α-galactosylceramide analogues bearing a halogen-containing or selenium-containing acyl chain” (Bioorg Med Chem, 2016) one finds Ratio and Activity data, which are given here for six compounds.

Holding throughout (type): cell-based
Experiment [1] is filed under the species Mus musculus. Description: Activity at CD1d in C57BL/6 mouse splenocytes assessed as ratio of IFN-gamma production to IL4 production at 100 nM after 48 hrs by ELISA. An outline of the steps:
(§1)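 Freshly prepared mouse splenocytes, washed three times by centrifugation in medium, counted in Türk's solution, seeded at 3 × 10⁵ cells/well in RPMI1640 with 10% FBS and 1% penicillin–streptomycin. Ligands dissolved in pyridine (1 mg/mL stock), diluted in medium to final 10, 30, 100, 300 and 1000 nM. Incubated 48 h at 37 °C; supernatant IFN-γ and IL-4 measured by ELISA. KRN7000 as positive control.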
On the technique in general: ELISA stands for enzyme-linked immunosorbent assay.

The species entered for experiment [2] is Mus musculus. The experiment can be described thus: Activity at CD1d in C57BL/6 mouse splenocytes assessed as production of IFN-gamma at 10 to 1000 nM after 48 hrs by ELISA. The essentials: as §1
For experiment [3], the species on record is Mus musculus. The experiment can be described thus: Activity at CD1d in C57BL/6 mouse splenocytes assessed as production of IL4 at 10 to 1000 nM after 48 hrs by ELISA. The essentials:
as §1

The species entered for experiment [4] is Mus musculus. Description: Activity at CD1d in C57BL/6 mouse splenocytes assessed as production of IFN-gamma at 100 nM after 48 hrs by ELISA relative to KRN7000. The essentials: as §1
The species named for experiment [5] is Mus musculus. The experiment can be described thus: Activity at CD1d in C57BL/6 mouse splenocytes assessed as production of IL4 at 100 nM after 48 hrs by ELISA relative to KRN7000. The essentials: as §1

The source made the active and inactive calls. No cut-off for these calls is given here.

In the case of `CCCCCCCCCCCCCC[C@@H](O)[C@@H](O)[C@H](CO[C@H]1O[C@H](CO)[C@H](O)[C@H](O)[C@H]1O)NC(=O)CCCCCCCCCCCCCCCCCCCCCCCCF`, the Ratio in experiment [1] turned out to be 5. In addition, the outcome in experiment [2] and in experiment [3] was Active. Further, the figures for the Activity in experiment [4] and in experiment [5] were 104% and 21%, respectively.

Turning to `CCCCCCCCCCCCCCCCCCCCCCCCCC(=O)N[C@@H](CO[C@H]1O[C@H](CO)[C@H](O)[C@H](O)[C@H]1O)[C@H](O)[C@H](O)CCCCCCCCCCCCCC`, the result in experiment [3] was Active.

Take `CCCCCCCCCCCCCC[Se]CCCCCCCCCCC(=O)N[C@@H](CO[C@H]1O[C@H](CO)[C@H](O)[C@H](O)[C@H]1O)[C@H](O)[C@H](O)CCCCCCCCCCCCCC`: the Ratio in experiment [1] was determined as 3.3. For the same compound, the result in experiment [2] and in experiment [3] was Active. Also, the Activity in experiment [4] was found to be 130%; in experiment [5], 39%.

`CCCCCCCCCCCCCC[C@@H](O)[C@@H](O)[C@H](CO[C@H]1O[C@H](CO)[C@H](O)[C@H](O)[C@H]1O)NC(=O)CCCCCCCCCCCCCCCCCCCCCCCCBr`: the Ratio in experiment [1] came to 4.4. In addition, the result in experiment [2] and in experiment [3] was Active. Also, the Activity in experiment [4] is 84%; in experiment [5], 19%.

For the compound `CCCCCCCCCCCCCC[C@@H](O)[C@@H](O)[C@H](CO[C@H]1O[C@H](CO)[C@H](O)[C@H](O)[C@H]1O)NC(=O)CCCCCCCCCCCCCCCC[Se]CCCCCCCC`, the Ratio in experiment [1] came to 2.9. Further, the result in experiment [2] and in experiment [3] was Active. In addition, the results for the Activity in experiment [4] and in experiment [5] were 103% and 35%, respectively.

In the case of `CCCCCCCCCCCCCC[C@@H](O)[C@@H](O)[C@H](CO[C@H]1O[C@H](CO)[C@H](O)[C@H](O)[C@H]1O)NC(=O)CCCCCCCCCCCCCCCCCCCCCCCCCl`, the Ratio in experiment [1] turned out to be 3.8. For the same compound, the outcome in experiment [2] and in experiment [3] was Active. For the same compound, the values for the Activity in experiment [4] and in experiment [5] were 68% and 18%, respectively.
